Test results from ChEMBL document CHEMBL1137715, “A facile synthesis of alpha,alpha'-(EE)-bis(benzylidene)-cycloalkanones and their antitubercular evaluations” (2009).
In brackets after ≈: the same amount, converted by molar mass. Activity calls are given as the source filed them. The rule behind the calls is not given here.

Legend:
Escherichia coli = test: Antimicrobial activity against Escherichia coli ATCC 9637 after 24 hrs by standard microbroth dilution technique; assay type: functional, organism-based
Staphylococcus aureus = test: Antimicrobial activity against Staphylococcus aureus ATCC 25923 after 24 hrs by standard microbroth dilution technique; assay type: functional, organism-based
Candida parapsilosis = test: Antimicrobial activity against Candida parapsilosis ATCC 22019 after 48 hrs by standard microbroth dilution technique; assay type: functional; details: Lodderomyces parapsilosis, ATCC 22019, 48 h
[1] = tested on: Mycobacterium tuberculosis; test: Antitubercular activity against Mycobacterium tuberculosis H37Ra after 5 days by microplate alamar blue assay; assay type: functional; details: 120 h
Summary of the method: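 Microplate Alamar Blue assay on M. tuberculosis H37Ra. A log-phase culture was diluted to a final OD550 nm of 0.05 in Sauton's medium. Test compounds in DMSO were dispensed into 96-well plates, with two-fold dilutions in the initial screen.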

Aspergillus fumigatus = test: Antimicrobial activity against Aspergillus fumigatus after 72 hrs by standard microbroth dilution technique; assay type: functional
[2] = tested on: Mycobacterium tuberculosis; test: Antitubercular activity against Mycobacterium tuberculosis H37Rv after 24 hrs by agar microdilution method; assay type: functional
Summary of the method: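 Agar microdilution on M. tuberculosis H37Rv. Two-fold compound dilutions were made in 7H10 agar with OADC. Inoculum came from L–J medium, harvested in 0.85% saline with 0.05% Tween-80. Slants were held 24 h at 37 °C, then streaked with 5×10^4 bacilli per tube and incubated at 37 °C for 30 days. MIC was the concentration giving complete colony inhibition versus medium-only control.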

Klebsiella pneumoniae = test: Antimicrobial activity against Klebsiella pneumoniae ATCC 27736 after 24 hrs by standard microbroth dilution technique; assay type: functional, organism-based
Cryptococcus neoformans = test: Antimicrobial activity against Cryptococcus neoformans after 72 hrs by standard microbroth dilution technique; assay type: functional
Pseudomonas aeruginosa = test: Antimicrobial activity against Pseudomonas aeruginosa ATCC BAA-427 after 24 hrs by standard microbroth dilution technique; assay type: functional, organism-based
Candida albicans = test: Antimicrobial activity against Candida albicans ATCC 1405B after 48 hrs by standard microbroth dilution technique; assay type: functional
Sporothrix schenckii = test: Antimicrobial activity against Sporothrix schenckii after 72 hrs by standard microbroth dilution technique; assay type: functional
[3] = tested on: Trichophyton mentagrophytes; test: Antimicrobial activity against Trichophyton mentagrophytes after 96 hrs by standard microbroth dilution technique; assay type: functional

| SMILES | Activity (Escherichia coli) | Activity (Staphylococcus aureus) | MIC (Candida parapsilosis) [µg/mL] | MIC [1] [µg/mL] | MIC (Aspergillus fumigatus) [µg/mL] | MIC [2] [µg/mL] | Activity (Klebsiella pneumoniae) | MIC (Cryptococcus neoformans) [µg/mL] | Activity (Pseudomonas aeruginosa) | MIC (Candida albicans) [µg/mL] | MIC (Sporothrix schenckii) [µg/mL] | MIC [3] [µg/mL] |
| --- | --- | --- | --- | --- | --- | --- | --- | --- | --- | --- | --- | --- |
| COc1ccc(/C=C2\CCCC/C(=C\c3ccc(OC)c(OC)c3)C2=O)cc1OC | inactive | inactive | > 50 | > 12.5 | > 50 | > 12.5 | inactive | > 50 | inactive | > 50 | – | – |
| COc1ccc(/C=C2\CCC/C(=C\c3ccc(OC)c(OC)c3)C2=O)cc1OC | inactive | inactive | > 50 | > 12.5 | > 50 | > 12.5 | inactive | > 50 | inactive | > 50 | – | – |
| O=C1CCCCC1C(O)c1ccc(Br)cc1 (stereo not given) | inactive | inactive | > 50 | > 12.5 | > 50 | 12.5 (≈ 44.1 µM) | inactive | > 50 | inactive | > 50 | – | – |
| O=C1/C(=C/c2ccc([N+](=O)[O-])cc2)CCC/C1=C\c1ccc([N+](=O)[O-])cc1 | inactive | inactive | > 50 | 3.12 (≈ 8.56 µM) | > 50 | 12.5 (≈ 34.3 µM) | inactive | > 50 | inactive | > 50 | – | – |
| O=[N+]([O-])c1ccc(/C=C2\CCC/C(=C\c3ccc([N+](=O)[O-])cc3)C2O)cc1 | inactive | inactive | > 50 | > 12.5 | > 50 | > 12.5 | inactive | > 50 | inactive | > 50 | – | – |
| O=C1/C(=C/c2ccco2)CCC/C1=C\c1ccco1 | inactive | inactive | > 50 | > 12.5 | > 50 | > 12.5 | inactive | > 50 | inactive | > 50 | – | – |
| O=C1CCCCC1C(O)c1ccc([N+](=O)[O-])cc1 (stereo not given) | inactive | inactive | > 50 | > 12.5 | > 50 | 12.5 (≈ 50.1 µM) | inactive | > 50 | inactive | > 50 | – | – |
| O=C1/C(=C/c2ccc(Br)cc2)CCC/C1=C\c1ccc(Br)cc1 | inactive | inactive | – | 1.56 (≈ 3.61 µM) | – | 12.5 (≈ 28.9 µM) | inactive | – | inactive | – | 25 (≈ 57.8 µM) | 12.5 (≈ 28.9 µM) |
| COc1cc(/C=C2\CCC/C(=C\c3cc(OC)c(OC)c(OC)c3)C2=O)cc(OC)c1OC | inactive | inactive | > 50 | > 12.5 | > 50 | > 12.5 | inactive | > 50 | inactive | > 50 | – | – |
| OC1/C(=C/c2ccc(Br)cc2)CCC/C1=C\c1ccc(Br)cc1 (stereo not given) | inactive | inactive | > 50 | > 12.5 | > 50 | 12.5 (≈ 28.8 µM) | inactive | > 50 | inactive | > 50 | – | – |
| NNC(=O)c1ccncc1 [ISONIAZID] | – | – | – | – | – | 0.75 (≈ 5.47 µM) | – | – | – | – | – | – |
| O=C1CCCCC1C(O)c1ccccc1[N+](=O)[O-] (stereo not given) | inactive | inactive | > 50 | > 12.5 | > 50 | > 12.5 | inactive | > 50 | inactive | > 50 | – | – |
| O=C1/C(=C/c2ccc(Br)cc2)CCCC/C1=C\c1ccc(Br)cc1 | inactive | inactive | > 50 | > 12.5 | > 50 | > 12.5 | inactive | > 50 | inactive | > 50 | – | – |
| O=C1/C(=C/c2ccccc2)CCC/C1=C\c1ccccc1 [2,6-DIBENZYLIDENECYCLOHEXANONE] | inactive | inactive | > 50 | > 12.5 | > 50 | 6.25 (≈ 22.8 µM) | inactive | > 50 | inactive | > 50 | – | – |
| O=C1/C(=C/c2ccc3ccccc3c2)CCC/C1=C\c1ccc2ccccc2c1 | inactive | inactive | > 50 | > 12.5 | > 50 | > 12.5 | inactive | > 50 | inactive | > 50 | – | – |
| O=C1/C(=C/c2ccc(Cl)cc2)CCC/C1=C\c1ccc(Cl)cc1 | inactive | inactive | > 50 | > 12.5 | > 50 | > 12.5 | inactive | > 50 | inactive | > 50 | – | – |
| O=C1/C(=C/c2ccc(Cl)cc2)CCCC/C1=C\c1ccc(Cl)cc1 | inactive | inactive | > 50 | > 12.5 | > 50 | > 12.5 | inactive | > 50 | inactive | > 50 | – | – |
| COc1ccc(/C=C2\CCCC/C(=C\c3ccc(OC)cc3)C2=O)cc1 | inactive | inactive | > 50 | 6.25 (≈ 17.9 µM) | > 50 | > 12.5 | inactive | > 50 | inactive | > 50 | – | – |
| COc1ccc(/C=C2\CC/C(=C\c3ccc(OC)c(OC)c3)C2=O)cc1OC | inactive | inactive | > 50 | > 12.5 | > 50 | > 12.5 | inactive | > 50 | inactive | > 50 | – | – |
| O=C1CCCCC1C(O)c1cccc([N+](=O)[O-])c1 (stereo not given) | inactive | inactive | > 50 | > 12.5 | > 50 | 12.5 (≈ 50.1 µM) | inactive | > 50 | inactive | > 50 | – | – |
| O=C1/C(=C/c2ccc(OCc3ccccc3)cc2)CCC/C1=C\c1ccc(OCc2ccccc2)cc1 | inactive | inactive | > 50 | > 12.5 | > 50 | > 12.5 | inactive | > 50 | inactive | > 50 | – | – |
| O=C1/C(=C/c2ccc(F)cc2)CCC/C1=C\c1ccc(F)cc1 | inactive | inactive | > 50 | 12.5 (≈ 40.3 µM) | > 50 | > 12.5 | inactive | > 50 | inactive | > 50 | – | – |
| CC[C@@H](CO)NCCN[C@@H](CC)CO [ETHAMBUTOL] | – | – | – | – | – | 3.25 (≈ 15.9 µM) | – | – | – | – | – | – |
